# Assay results reported in ChEMBL document CHEMBL4196069 (Eur J Med Chem, 2018).
# Active and inactive are the calls of the source. The calls are words filed in the database; no cut-off is given here.
# Columns and labels:
# L02 = assay: Antiproliferative activity against human LO2 cells after 72 hrs by MTT assay; assay type: cell-based; conditions: L02, 72 h
# Procedure, shortened: (§1)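 Cells pre-incubated 24 h at 37 °C in humidified 5% CO2, then exposed to compounds for 72 h. MTT (5 mg/mL) was added for 4 h, formazan was dissolved in DMSO, and OD was read at 570 nm. Vehicle control was 0.1% DMSO. IC50 was calculated from inhibition ratios as the mean ± SD of three independent experiments.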
# PC-3 = assay: Antiproliferative activity against human PC3 cells after 72 hrs by MTT assay; assay type: functional, cell-based; conditions: PC-3, 72 h; procedure, shortened: as §1
# Bel-7402 [1] = assay: Induction of apoptosis in human Bel7402 cells assessed as early apoptotic cells at 0.5 uM after 72 hrs by Annexin V-FITC/propidium iodide staining based flow cytometry (reference value: 1.65%); assay type: functional
# Bel-7402 [2] = assay: Antiproliferative activity against human Bel7402 cells after 72 hrs by MTT assay; assay type: functional, cell-based; conditions: Bel-7402, 72 h; procedure, shortened: as §1
# Bel-7402 [3] = assay: Induction of mitochondrial membrane depolarization in human Bel7402 cells assessed as cell with intact mitochondrial membrane potential at 0.25 uM after 24 to 48 hrs by JC-1 staining based flow cytometric analysis (reference value: 98.83%); assay type: functional
# Bel-7402 [4] = assay: Cell cycle arrest in human Bel7402 cells assessed as accumulation at G1 phase at 0.5 uM after 72 hrs by propidium iodide staining-based flow cytometric method (reference value: 39.28%); assay type: functional
# Bel-7402 [5] = assay: Induction of mitochondrial membrane depolarization in human Bel7402 cells assessed as cells with mitochondrial membrane potential loss at 0.5 uM after 24 to 48 hrs by JC-1 staining based flow cytometric analysis (reference value: 6.17%); assay type: functional
# Bel-7402 [6] = assay: Upregulation of caspase-9 level in human Bel7402 cells at 0.125 to 0.5 uM after 72 hrs by Western blot analysis; assay type: functional, cell-based
# Procedure, shortened: (§2)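 Bel-7402 cells were treated for 72 h at the indicated concentrations (0.125–0.5 µM) and lysed. Lysates were cleared at 14,000 g for 10 min at 4 °C, and 25 µg protein per lane was run on 10% SDS-PAGE and transferred to nitrocellulose. Membranes were blocked in 5% milk, probed overnight at 4 °C with monoclonal antibodies, and detected by ECL. Densitometry was normalized to GAPDH.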
# Bel-7402 [7] = assay: Upregulation of p53 level in human Bel7402 cells after 72 hrs by Western blot analysis; assay type: functional, cell-based; procedure, shortened: as §2
# Bel-7402 [8] = assay: Cell cycle arrest in human Bel7402 cells assessed as accumulation at S phase at 0.125 uM after 72 hrs by propidium iodide staining-based flow cytometric method (reference value: 37.02%); assay type: functional
# Bel-7402 [9] = assay: Cell cycle arrest in human Bel7402 cells assessed as accumulation at G2/M phase at 0.5 uM after 72 hrs by propidium iodide staining-based flow cytometric method (reference value: 23.71%); assay type: functional
# Bel-7402 [10] = assay: Induction of apoptosis in human Bel7402 cells assessed as necrotic cells at 0.25 uM after 72 hrs by Annexin V-FITC/propidium iodide staining based flow cytometry (reference value: 13.05%); assay type: functional
# Bel-7402 [11] = assay: Induction of mitochondrial membrane depolarization in human Bel7402 cells assessed as cells with mitochondrial membrane potential loss at 0.25 uM after 24 to 48 hrs by JC-1 staining based flow cytometric analysis (reference value: 6.17%); assay type: functional
# Bel-7402 [12] = assay: Cell cycle arrest in human Bel7402 cells assessed as accumulation at G1 phase at 0.125 uM after 72 hrs by propidium iodide staining-based flow cytometric method (reference value: 39.28%); assay type: functional
# Bel-7402 [13] = assay: Induction of apoptosis in human Bel7402 cells assessed as necrotic cells at 0.5 uM after 72 hrs by Annexin V-FITC/propidium iodide staining based flow cytometry (reference value: 13.05%); assay type: functional
# Bel-7402 [14] = assay: Cell cycle arrest in human Bel7402 cells assessed as accumulation at G2/M phase at 0.125 uM after 72 hrs by propidium iodide staining-based flow cytometric method (reference value: 23.71%); assay type: functional
# Bel7402/5-FU = assay: Antiproliferative activity against human Bel7402/5-FU cells after 72 hrs by MTT assay; assay type: functional, cell-based; procedure, shortened: as §1
# [15] = Selectivity index, ratio of IC50 for human LO2 cells to IC50 for human Bel7402 cells; assay type: toxicity; conditions: LO2 cells versus Bel7402 cells, read-out: Ratio IC50
# Procedure, shortened: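 Selectivity index = IC50(L-O2)/IC50(Bel-7402), both IC50s from the 72 h MTT assay (mean of three independent experiments).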
# Bel-7402 [16] = assay: Cell cycle arrest in human Bel7402 cells assessed as accumulation at G2/M phase at 0.25 uM after 72 hrs by propidium iodide staining-based flow cytometric method (reference value: 23.71%); assay type: functional
# Bel-7402 [17] = assay: Induction of mitochondrial membrane depolarization in human Bel7402 cells after 24 to 48 hrs by JC1 staining based flow cytometric analysis; assay type: functional, cell-based
# Bel-7402 [18] = assay: Induction of apoptosis in human Bel7402 cells assessed as chromatin condensation at 0.125 to 0.25 uM after 48 hrs by Hoechst 33258 staining based fluorescent microscopic method; assay type: functional, cell-based
# Procedure, shortened: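 Bel-7402 cells were seeded and grown 24 h, treated at 0.125, 0.25 and 0.5 µM for 48 h, then harvested by mild trypsinization and washed in PBS. They were stained with Hoechst 33258 for 15 min at room temperature in the dark and examined by fluorescence microscopy with a DAPI filter. Untreated cells served as control.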
# Bel-7402 [19] = assay: Induction of apoptosis in human Bel7402 cells assessed as early apoptotic cells at 0.25 uM after 72 hrs by Annexin V-FITC/propidium iodide staining based flow cytometry (reference value: 1.65%); assay type: functional
# Bel-7402 [20] = assay: Induction of apoptosis in human Bel7402 cells assessed as late apoptotic cells at 0.125 uM after 72 hrs by Annexin V-FITC/propidium iodide staining based flow cytometry (reference value: 2.82%); assay type: functional
# HL-60 = assay: Antiproliferative activity against human HL60 cells after 72 hrs by MTT assay; assay type: functional, cell-based; conditions: HL-60, 72 h; procedure, shortened: as §1
# Bel-7402 [21] = assay: Cell cycle arrest in human Bel7402 cells assessed as accumulation at S phase at 0.25 uM after 72 hrs by propidium iodide staining-based flow cytometric method (reference value: 37.02%); assay type: functional
# Bel-7402 [22] = assay: Induction of apoptosis in human Bel7402 cells assessed as viable cells at 0.125 uM after 72 hrs by Annexin V-FITC/propidium iodide staining based flow cytometry (reference value: 82.48%); assay type: functional; conditions: Bel-7402, 72 h, read-out: Activity
# Bel-7402 [23] = assay: Induction of mitochondrial membrane depolarization in human Bel7402 cells assessed as cell with intact mitochondrial membrane potential at 0.125 uM after 24 to 48 hrs by JC-1 staining based flow cytometric analysis (reference value: 98.83%); assay type: functional
# Bel-7402 [24] = assay: Induction of mitochondrial membrane depolarization in human Bel7402 cells assessed as cell with intact mitochondrial membrane potential at 0.5 uM after 24 to 48 hrs by JC-1 staining based flow cytometric analysis (reference value: 98.83%); assay type: functional
# Bel-7402 [25] = assay: Induction of apoptosis in human Bel7402 cells assessed as late apoptotic cells at 0.5 uM after 72 hrs by Annexin V-FITC/propidium iodide staining based flow cytometry (reference value: 2.82%); assay type: functional
smiles,measurement,setting,value
C[C@H]1CCC/C=C/[C@@H]2C[C@H](O)C[C@H]2[C@H](OC(=O)c2ccc(N(CCCl)CCCl)cc2)/C=C/C(=O)O1,IC50,L02,9.74 µM
same,IC50,PC-3,9.37 µM
same,Activity,Bel-7402 [1],39.11%
same,IC50,Bel-7402 [2],0.25 µM
same,Activity,Bel-7402 [3],70.4%
same,Activity,Bel-7402 [4],58.17%
same,Activity,Bel-7402 [5],43.85%
same,Activity,Bel-7402 [6],Active
same,Activity,Bel-7402 [7],Dose-dependent effect
same,Activity,Bel-7402 [8],36.28%
same,Activity,Bel-7402 [9],11.69%
same,Activity,Bel-7402 [10],3.21%
same,Activity,Bel-7402 [11],29.5%
same,Activity,Bel-7402 [12],43.8%
same,Activity,Bel-7402 [13],3.87%
same,Activity,Bel-7402 [14],19.92%
same,IC50,Bel7402/5-FU,0.84 µM
same,selectivity ratio,[15],38.9
same,Activity,Bel-7402 [16],13.27%
same,Activity,Bel-7402 [17],Dose-dependent effect
same,Activity,Bel-7402 [18],Active
same,Activity,Bel-7402 [19],22.69%
same,Activity,Bel-7402 [20],5.47%
same,IC50,HL-60,4.48 µM
same,Activity,Bel-7402 [21],32.48%
same,viability at 0.125 µM,Bel-7402 [22],80.6%
same,Activity,Bel-7402 [23],83.63%
same,Activity,Bel-7402 [24],56.15%
same,Activity,Bel-7402 [25],18.48%
